Experimental data collected from several papers.
Protocols differ between the studies behind these lines.
Target: Serine/threonine-protein kinase PLK4 (PLK4, Homo sapiens, UniProt O00444)
One construct used (O00444 1-970): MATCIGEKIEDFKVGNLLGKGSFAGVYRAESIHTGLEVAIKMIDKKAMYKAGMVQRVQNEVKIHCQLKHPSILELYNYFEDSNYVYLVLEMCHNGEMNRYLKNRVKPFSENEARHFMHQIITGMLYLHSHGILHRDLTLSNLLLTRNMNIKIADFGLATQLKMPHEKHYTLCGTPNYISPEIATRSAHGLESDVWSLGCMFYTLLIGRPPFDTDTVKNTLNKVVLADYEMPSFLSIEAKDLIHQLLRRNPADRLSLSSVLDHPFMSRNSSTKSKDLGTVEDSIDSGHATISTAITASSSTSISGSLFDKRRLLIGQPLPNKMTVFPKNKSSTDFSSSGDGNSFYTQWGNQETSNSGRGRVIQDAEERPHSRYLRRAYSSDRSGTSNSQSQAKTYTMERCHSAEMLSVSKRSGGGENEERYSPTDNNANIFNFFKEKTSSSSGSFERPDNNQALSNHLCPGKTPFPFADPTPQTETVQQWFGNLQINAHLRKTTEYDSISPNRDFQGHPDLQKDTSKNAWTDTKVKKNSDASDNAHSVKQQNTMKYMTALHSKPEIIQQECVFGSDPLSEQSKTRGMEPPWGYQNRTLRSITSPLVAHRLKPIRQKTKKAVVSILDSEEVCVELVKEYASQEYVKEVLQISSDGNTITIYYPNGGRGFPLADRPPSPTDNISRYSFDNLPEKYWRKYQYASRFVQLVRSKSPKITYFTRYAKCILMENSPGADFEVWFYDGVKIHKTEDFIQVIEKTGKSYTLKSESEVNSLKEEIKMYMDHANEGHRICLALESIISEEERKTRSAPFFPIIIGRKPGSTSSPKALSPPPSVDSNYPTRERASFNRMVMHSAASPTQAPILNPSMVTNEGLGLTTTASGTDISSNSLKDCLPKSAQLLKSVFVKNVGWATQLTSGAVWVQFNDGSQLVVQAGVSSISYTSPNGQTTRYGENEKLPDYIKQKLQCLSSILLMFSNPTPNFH

Structure (SMILES)	assay	setting	endpoint	result
CCCCC(=O)Nc1ccc(-c2ccc3ncn(CCC)c(=O)c3c2)cn1	binding, competition with immobilised ligand	0.5 µM	remaining binding	100%
N#Cc1ccc(NC(=O)Nc2ccccc2)cc1	cell-free assay, competition with immobilised ligand	25 µM	remaining binding	61%
C=CC(=O)N1CCC([C@@H]2CCNc3c(C(N)=O)c(-c4ccc(Oc5ccccc5)cc4)nn32)CC1	enzyme activity, inhibitor	1 µM	inhibition	1%
Cc1ccc(NC(=O)c2ccnc(C(F)(F)F)c2)cc1-c1cc(OCCO)nc(N2CCOCC2)c1	binding, competition with immobilised ligand	1 µM	remaining binding	75%
C1=C/COCc2cc(ccc2OCCN2CCCC2)Nc2nccc(n2)-c2cccc(c2)COC/1	binding	0.1 µM	remaining binding	42%
C#Cc1cc(-c2cc(Nc3nc(N[C@@H](C)c4ccc(F)cn4)ncc3Cl)n[nH]2)ccc1C=O	enzyme activity, inhibitor	0.2 µM	inhibition	80.7%
C=CC(=O)N1CCC[C@@H](n2nc(-c3ccc(Oc4ccccc4)cc3)c3c(N)ncnc32)C1	enzyme activity, inhibitor	1 µM	inhibition	5%
COc1ccc2oc(-c3ccc4nc(N)oc4c3)c/c(=N\c3ccccc3NC(=O)CCN)c2c1	binding	1 µM	remaining binding	98%
C[C@H]1CC[C@H](n2c3cnccc3c3cnc(Nc4ccc5c(n4)CCN(C(=O)CO)C5)nc32)CC1	binding, competition with immobilised ligand	1 µM	remaining binding	18%
